Laboratory results as given in PMC3606642 (Journal of natural products, 2012).
“Also recorded” adds a separate entry of the source.

Test system: heat shock protein 70 (HSP70)
Test: Western blot analysis of HSP70 expression in U251 cells
Assay type: cell-based, human
Details: for HSP70 total cell expression (western blot): 5 μM, 24 h post-treatment; for Stress response (heat shock effect and oxidative stress effect) following treatment: effect abrogated by N-acetyl-cysteine
Procedure, shortened: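 U251 glioblastoma cells were grown in DMEM with 10% FBS and 1% penicillin/streptomycin at 37 °C and 5% CO2, plated sub-confluent and grown overnight. They were treated with test compound at 0, 0.1, 0.5, 1 and 5 μM for 24 h. Lysate proteins were quantified, run on SDS–PAGE, transferred to nitrocellulose and probed with anti-HSP70 (1:1000), with actin (1:50,000) as loading control and HRP secondaries (1:5000).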

C=C1C(=O)O[C@@H]2C[C@]1(C)OC[C@H]2[C@H]1CC[C@H]2[C@@H]3CC=C4CC=CC(=O)[C@]4(C)[C@H]3CC[C@]12C [Compound 3, withametelin]
HSP70 total cell expression (western blot): upregulation was observed; also recorded: markedly upregulated
Stress response (heat shock effect and oxidative stress effect) following treatment: observed

C=C1C(=O)O[C@@H]2C[C@]1(C)OC[C@H]2[C@H]1CC[C@H]2[C@@H]3C[C@@H](O)[C@@]4(O)CC=CC(=O)[C@]4(C)[C@H]3CC[C@]12C [Compound 4, withametelin O]
Stress response (heat shock effect and oxidative stress effect) following treatment: do not exhibit this stress response

C=C1C(=O)O[C@@H]2C[C@]1(C)OC[C@H]2[C@H]1CC[C@H]2[C@@H]3CC=C4CC=CC(=O)[C@]4(C)[C@H]3C[C@@H](O)[C@]12C [Compound 2, (20R,22R,24R)-21,24-epoxy-12β-hydroxy-1-oxowitha-2,25,25(27)-trienolide]
HSP70 total cell expression (western blot): upregulation was observed; also recorded: markedly upregulated
Stress response (heat shock effect and oxidative stress effect) following treatment: observed

C=C1C(=O)O[C@@H]2C[C@]1(C)OC[C@H]2[C@H]1CC[C@H]2[C@@H]3C[C@H]4O[C@]45CC=CC(=O)[C@]5(C)[C@H]3CC[C@]12C [Compound 5, withametelin F]
HSP70 total cell expression (western blot): upregulation was observed; also recorded: markedly upregulated
Stress response (heat shock effect and oxidative stress effect) following treatment: observed

C=C1C(=O)O[C@@H]2C[C@@]1(C)OC[C@H]2[C@H]1CC[C@H]2[C@@H]3C[C@@H](O)[C@@]45C[C@H]4CC(=O)[C@]5(C)[C@H]3CC[C@]12C [Compound 1, (20R,22R,24R)-21,24-epoxy-3α,5α-cyclo-1-oxowitha-25(27)-enolide]
Stress response (heat shock effect and oxidative stress effect) following treatment: do not exhibit this stress response
